The source made the active and inactive calls. No cut-off for these calls is given here.
How the values were obtained:
HeLa = experiment: Cytotoxicity against human HeLa cells by XTT assay; assay type: cell-based
Procedure, shortened: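 HeLa human cervical cancer cells were exposed to the compounds. Viability was read by XTT colorimetric assay, and IC50 was reported in μM and mg·L–1.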

Staphylococcus aureus [1] = experiment: Potentiation of oxacillin induced antibacterial activity against Staphylococcus aureus Mu50 NRS1 assessed as oxacillin MIC at 16 uM measured after 16 to 20 hrs in presence of 2% NaCl by microdilution broth method (reference value: 256 mg/L); assay type: functional
Staphylococcus aureus [2] = experiment: Potentiation of oxacillin induced antibacterial activity against Staphylococcus aureus NRS70 assessed as oxacillin MIC at 8 uM measured after 16 to 20 hrs in presence of 2% NaCl by microdilution broth method (reference value: 64 mg/L); assay type: functional
Staphylococcus aureus [3] = experiment: Potentiation of oxacillin induced antibacterial activity against Staphylococcus aureus USA100-NRS382 assessed as oxacillin MIC at 16 uM measured after 16 to 20 hrs in presence of 2% NaCl by microdilution broth method (reference value: 64 mg/L); assay type: functional
Staphylococcus aureus [4] = experiment: Potentiation of oxacillin induced antibacterial activity against Staphylococcus aureus MRSA252 assessed as oxacillin MIC at 16 uM measured after 16 to 20 hrs in presence of 2% NaCl by microdilution broth method (reference value: 256 mg/L); assay type: functional
Staphylococcus aureus [5] = experiment: Antibacterial activity against Staphylococcus aureus USA100-NRS382 measured after 16 to 20 hrs in presence of 2% NaCl by microdilution broth method; assay type: functional
Staphylococcus aureus [6] = experiment: Potentiation of oxacillin induced antibacterial activity against methicillin susceptible Staphylococcus aureus ATCC29213 assessed as reduction in oxacillin MIC at 20 uM measured after 16 to 20 hrs in presence of 2% NaCl by microdilution broth method; assay type: functional
Procedure, shortened: (§1)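 Oxacillin MIC was measured against methicillin-susceptible strains with the adjuvant fixed at 20 μM. Potentiation was expressed as fold reduction of the oxacillin MIC relative to oxacillin alone.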

Staphylococcus aureus [7] = experiment: Potentiation of oxacillin induced antibacterial activity against methicillin susceptible Staphylococcus aureus NRS77 assessed as reduction in oxacillin MIC at 20 uM measured after 16 to 20 hrs in presence of 2% NaCl by microdilution broth method; assay type: functional; procedure, shortened: as §1
Staphylococcus aureus [8] = experiment: Potentiation of oxacillin induced antibacterial activity against Staphylococcus aureus NRS70 assessed as oxacillin MIC at 20 uM measured after 16 to 20 hrs in presence of 2% NaCl by microdilution broth method (reference value: 64 mg/L); assay type: functional
Staphylococcus aureus [9] = experiment: Inhibition of N-terminal His-tagged Staphylococcus aureus capA1ct/B2 expressed in Escherichia coli BL21 star (DE3) assessed as decrease in phosphorylation at 100 uM using MBP as substrate measured after 20 mins in presence of [33P] gammaATP by SDS-PAGE
Staphylococcus aureus [10] = experiment: Inhibition of recombinant […] N-terminal Stre-tagged Staphylococcus aureus NCTC8325 STK1 domain (1 to 348 residues) expressed in Escherichia coli BL21 star (DE3) assessed as decrease in phosphorylation at 100 uM using MBP as substrate measured after 20 mins in presence of [33P] gammaATP by SDS-PAGE
Staphylococcus aureus [11] = experiment: Inhibition of recombinant full length N-terminal Stre-tagged Staphylococcus aureus NCTC8325 STK1 expressed in Escherichia coli BL21 star (DE3) assessed as decrease in phosphorylation at 100 uM using MBP as substrate measured after 20 mins [33P] gammaATP by SDS-PAGE
Staphylococcus aureus [12] = experiment: Inhibition of C-terminal His-tagged Staphylococcus aureus NCTC8325 RsbW expressed in Escherichia coli BL21 star (DE3) assessed as decrease in phosphorylation at 100 uM using RsbV as substrate measured after 20 mins in presence of [33P] gammaATP by SDS-PAGE
Staphylococcus aureus [13] = experiment: Inhibition of N-terminal His-tagged Staphylococcus aureus NCTC8325 RsbV expressed in Escherichia coli BL21 star (DE3) assessed as decrease in phosphorylation at 100 uM measured after 20 mins in presence of [33P] gammaATP by SDS-PAGE
Staphylococcus aureus [14] = experiment: Synergistic antibacterial activity against methicillin resistant Staphylococcus aureus Mu50 NRS1 assessed as fractional inhibitory concentration index in presence of oxacillin by checkerboard assay; assay type: functional
Procedure, shortened: (§2)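 Checkerboard combinations of the adjuvant with oxacillin were tested against MRSA strains NRS1, NRS70 and NRS384. The fractional inhibitory concentration index (FICI) was derived from the combination MICs, and each interaction was classed as synergistic or indifferent (additive).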

Staphylococcus aureus [15] = experiment: Synergistic antibacterial activity against methicillin resistant Staphylococcus aureus NRS70 assessed as fractional inhibitory concentration index in presence of oxacillin by checkerboard assay; assay type: functional; procedure, shortened: as §2
Staphylococcus aureus [16] = experiment: Synergistic antibacterial activity against methicillin resistant Staphylococcus aureus NRS384 assessed as fractional inhibitory concentration index in presence of oxacillin by checkerboard assay; assay type: functional; procedure, shortened: as §2

Compound	MIC (Staphylococcus aureus [1])	MIC (Staphylococcus aureus [2])	MIC (Staphylococcus aureus [3])	MIC (Staphylococcus aureus [4])	MIC (Staphylococcus aureus [5])	MIC (Staphylococcus aureus [8])	IC50 (HeLa)	fold change (FC) (Staphylococcus aureus [6])	fold change (FC) (Staphylococcus aureus [7])	inhibition (Staphylococcus aureus [9])	inhibition (Staphylococcus aureus [10])	inhibition (Staphylococcus aureus [11])	inhibition (Staphylococcus aureus [12])	inhibition (Staphylococcus aureus [13])	fractional inhibitory concentration index (FICI) (Staphylococcus aureus [14])	fractional inhibitory concentration index (FICI) (Staphylococcus aureus [15])	fractional inhibitory concentration index (FICI) (Staphylococcus aureus [16])	MIC (Staphylococcus aureus [8]; record 2)
N#C/C(=C\c1cc(Cc2ccc(Cl)c(Cl)c2)ccc1F)S(=O)(=O)c1ccccn1	0.03 µg/mL	4 µg/mL	0.25 µg/mL	128 µg/mL	16 µg/mL	≤ 0.03 µg/mL	87 µM	2 - 10	2 - 10									
CS(=O)(=O)/C(C#N)=C/c1cc(Cc2ccc(Cl)c(Cl)c2)ccc1OC(F)(F)F	0.12 µg/mL	0.25 µg/mL	0.06 µg/mL	≤ 0.03 µg/mL	≥ 64 µg/mL	Active	73 µM	2 - 10	2 - 10	inactive	inactive	inactive	inactive	inactive	0.28	0.28	0.38	≤ 0.03 µg/mL

The next lines start with results.

MIC (Staphylococcus aureus [1])	MIC (Staphylococcus aureus [2])	MIC (Staphylococcus aureus [3])	MIC (Staphylococcus aureus [4])	MIC (Staphylococcus aureus [5])	MIC (Staphylococcus aureus [8])	Compound	IC50 (HeLa)	fold change (FC) (Staphylococcus aureus [6])	fold change (FC) (Staphylococcus aureus [7])	inhibition (Staphylococcus aureus [9])	inhibition (Staphylococcus aureus [10])	inhibition (Staphylococcus aureus [11])	inhibition (Staphylococcus aureus [12])	inhibition (Staphylococcus aureus [13])	fractional inhibitory concentration index (FICI) (Staphylococcus aureus [14])	fractional inhibitory concentration index (FICI) (Staphylococcus aureus [15])	fractional inhibitory concentration index (FICI) (Staphylococcus aureus [16])	MIC (Staphylococcus aureus [8]; record 2)
16 µg/mL	16 µg/mL	2 µg/mL	128 µg/mL	32 µg/mL	0.12 µg/mL	CS(=O)(=O)/C(C#N)=C/c1cc(-c2ccc(Cl)c(Cl)c2)ccc1F	130 µM	2 - 10	2 - 10									
4 µg/mL	8 µg/mL	1 µg/mL	256 µg/mL	≥ 64 µg/mL	≤ 0.03 µg/mL	CS(=O)(=O)/C(C#N)=C/c1cc(Cc2ccc(Cl)c(Cl)c2)ccc1F	125 µM	2 - 10	2 - 10									
4 µg/mL	64 µg/mL	1 µg/mL	256 µg/mL	16 µg/mL	Active	CS(=O)(=O)/C(C#N)=C/c1c(F)ccc(Cc2ccc(Cl)c(Cl)c2)c1F	92 µM	2 - 10	2 - 10									≤ 0.03 µg/mL

Source: ChEMBL document CHEMBL4304792, “Cinnamonitrile Adjuvants Restore Susceptibility to β-Lactams against Methicillin-Resistant Staphylococcus aureus” (ACS Med Chem Lett, 2019)
